Results on 18 compounds are retold here after ChEMBL document CHEMBL1147710, “Synthesis of (2E)-3-{2-[(substituted benzyl)oxy]phenyl}acrylaldehydes as novel anti-inflammatory agents” (Bioorg Med Chem Lett, 2006).

As usually defined, the inhibition is the relative decrease from the control value, in per cent. In general, IC50 refers to the concentration that inhibits the measured activity by half. Low values mean greater potency, high ones weaker potency.

Experiment [1] has as its system Neutrophil. The experiment can be described thus: Inhibition of PMA-induced superoxide formation in Sprague-Dawley rat neutrophil at 10 uM. Type of experiment: functional. An outline of the steps:
(§1)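 Superoxide generation by rat (Sprague Dawley) neutrophils stimulated with PMA at 3 nM. Test range 1–30 µM. Readout is superoxide formed in nmol/10⁶ cells/30 min, with percent inhibition versus control. N = 3.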

Experiment [2] concerns Neutrophil. The experiment can be described thus: Inhibition of fMLP-induced superoxide formation in Sprague-Dawley rat neutrophil at 3 uM. The format is functional. Put shortly:
(§2)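 Rat (Sprague Dawley) neutrophils were stimulated with fMLP (0.3 µM) plus cytochalasin B (5 µg/mL). Superoxide formed was reported as nmol/10⁶ cells/30 min and percent inhibition versus control. IC50 was derived from the […] concentration series. N = 3.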

In experiment [3] the test system is Neutrophil. Description: Formation of fMLP-induced superoxide in Sprague-Dawley rat neutrophil at 10 uM per 10^6 cells after 30 min. The format is functional. Put shortly:
as §2

Experiment [4] relates to Neutrophil. The experiment can be described thus: Inhibition of fMLP-induced superoxide formation in Sprague-Dawley rat neutrophil. Type of experiment: functional, cell-based. Put shortly:
as §2

Experiment [5] concerns Neutrophil. Description: Formation of PMA-induced superoxide in Sprague-Dawley rat neutrophil at 10 uM per 10^6 cells after 30 min. The format is functional. An outline of the steps:
as §1

In experiment [6] the test system is Neutrophil. Description: Formation of fMLP-induced superoxide in Sprague-Dawley rat neutrophil at 30 uM per 10^6 cells after 30 min. The format is functional. Put shortly: as §2
Experiment [7] deals with Neutrophil. The experiment can be described thus: Inhibition of fMLP-induced superoxide formation in Sprague-Dawley rat neutrophil at 10 uM. The format is functional. Put shortly:
as §2

Experiment [8] concerns Neutrophil. The experiment can be described thus: Inhibition of PMA-induced superoxide formation in Sprague-Dawley rat neutrophil at 30 uM. Type of experiment: functional. An outline of the steps: as §1
Experiment [9] deals with Neutrophil. The experiment can be described thus: Inhibition of fMLP-induced superoxide formation in Sprague-Dawley rat neutrophil at 30 uM. Type of experiment: functional. An outline of the steps:
as §2

The test system of experiment [10] is Neutrophil. The experiment can be described thus: Formation of PMA-induced superoxide in Sprague-Dawley rat neutrophil at 30 uM per 10^6 cells after 30 min. Type of experiment: functional. Put shortly:
as §1

Experiment [11] concerns Neutrophil. Description: Formation of fMLP-induced superoxide in Sprague-Dawley rat neutrophil at 3 uM per 10^6 cells after 30 min. Type of experiment: functional. Put shortly: as §2
Experiment [12] relates to Neutrophil. The experiment can be described thus: Inhibition of fMLP-induced superoxide formation in Sprague-Dawley rat neutrophil at 1 uM. The format is functional. An outline of the steps:
as §2

The subject of experiment [13] is Neutrophil. The experiment can be described thus: Formation of fMLP-induced superoxide in Sprague-Dawley rat neutrophil at 1 uM per 10^6 cells after 30 min. The format is functional. Put shortly:
as §2

With `COc1ccc(COc2ccccc2/C=C/C=O)cc1`, the inhibition at 10 µM in experiment [1] is -24.5%; in experiment [7] it was 71.3%. Besides, the inhibition at 3 µM in experiment [2] was found to be 44.6%. In addition, the Activity in experiment [3] is 0.81 nmol; in experiment [5], 9.45 nmol; in [6], 0.33 nmol; in [10] it was 9.28 nmol; in [11], 1.58 nmol. In addition, in experiment [4], it took 3.8 µM to reach half-maximal inhibition (IC50). The inhibition at 30 µM was -22.2% in experiment [8] and 88.2% in [9].
Consider `O=C/C=C/c1ccccc1OCc1ccccc1F`, for which the inhibition at 10 µM in experiment [1] is -24.1%; in [7], 75.1%. The inhibition at 3 µM in [2] worked out at 47.5%. In addition, the Activity worked out at 0.72 nmol in experiment [3]; 9.45 nmol in [5]; 0.35 nmol in [6]; 9.82 nmol in [10]; 1.48 nmol in experiment [11]. In addition, it took 3.3 µM to reach half-maximal inhibition in experiment [4] (IC50). The values for the inhibition at 30 µM in experiment [8] and in experiment [9] were -29.4% and 87.6%, respectively.
Turning to `COc1ccc(OCc2ccccc2)c(/C=C/C=O)c1`, the inhibition at 10 µM is -24% in experiment [1] and 81.2% in experiment [7]. Also, the inhibition at 3 µM in [2] amounted to 52.2%. The Activity amounted to 0.53 nmol in [3]; 9.42 nmol in experiment [5]; 2.09 nmol in [13]; 9.19 nmol in experiment [10]; 1.37 nmol in experiment [11]. In experiment [4], the IC50 amounted to 2.6 µM. For the same compound, the inhibition at 30 µM in experiment [8] is -20.9%. For the same compound, in experiment [12], the inhibition at 1 µM turned out to be 26.7%.
Take `O=C/C=C/c1ccccc1OCc1ccccc1`: the inhibition at 10 µM in [1] is -13.5%; in experiment [7] it was 63.7%. For the same compound, in experiment [2], the inhibition at 3 µM was 31.8%. Besides, the Activity is on record as 1.05 nmol in experiment [3]; 8.61 nmol in [5]; 0.48 nmol in experiment [6]; 9.39 nmol in [10]; 1.96 nmol in [11]. Half-maximal inhibition in experiment [4] (IC50) was put at 6.4 µM. Also, the inhibition at 30 µM in [8] was -23.6%; in experiment [9], 83.2%.
`COc1ccc(OCc2cccc(Cl)c2)c(/C=C/C=O)c1`: the inhibition at 10 µM in experiment [1] was -35.7%; in experiment [7] it was 77.7%. For the same compound, in experiment [2], the inhibition at 3 µM came out at 36.8%. The Activity was found to be 0.67 nmol in experiment [3]; 10.3 nmol in experiment [5]; 2.54 nmol in experiment [13]; 9.96 nmol in experiment [10]; 1.82 nmol in experiment [11]. The same compound gave an IC50 in experiment [4] of 4.2 µM. The inhibition at 30 µM in experiment [8] is -31.2%. The inhibition at 1 µM in experiment [12] worked out at 11.4%.
With `COc1ccc(OCc2ccccc2Cl)c(/C=C/C=N/O)c1`, the inhibition at 10 µM was 1.5% in experiment [1] and 40.4% in [7]. Also, the inhibition at 3 µM in experiment [2] was found to be 29.5%. Besides, the Activity in experiment [3] turned out to be 2.09 nmol; in [5], 5.27 nmol; in experiment [6] it was 0.78 nmol; in [10] it was 7.62 nmol; in [11], 2.45 nmol. This compound also returned an IC50 in experiment [4] of 9.5 µM. The inhibition at 30 µM was -44.4% in [8] and 77.7% in experiment [9].
Take `O=C/C=C/c1ccccc1OCc1cccc(Cl)c1`: the inhibition at 10 µM in [1] is -30.1%; in [7] it was 65.7%. Besides, the inhibition at 3 µM in experiment [2] was 31.2%. Also, the Activity came to 0.99 nmol in experiment [3]; 9.85 nmol in experiment [5]; 0.34 nmol in experiment [6]; 9.06 nmol in [10]; 2 nmol in experiment [11]. The compound also displayed an IC50 in experiment [4] of 5.9 µM. The inhibition at 30 µM was -18.7% in experiment [8] and 88% in experiment [9].
Regarding `O=C/C=C/c1ccccc1OCc1ccc(Cl)cc1`, the inhibition at 10 µM was -23.9% in experiment [1] and 63.1% in experiment [7]. For the same compound, in [2], the inhibition at 3 µM came out at 22.4%. For the same compound, the Activity in [3] amounted to 1.05 nmol; in experiment [5], 9.41 nmol; in [6], 0.37 nmol; in [10], 9.26 nmol; in [11], 2.23 nmol. For the same compound, the IC50 in experiment [4] was found to be 7.4 µM. Also, the values for the inhibition at 30 µM in [8] and in experiment [9] were -22% and 86.9%, respectively.
`COc1ccc(OCc2ccc(Cl)cc2)c(/C=C/C=O)c1`: the inhibition at 10 µM in experiment [1] was -23.3%; in experiment [7], 27.1%. The Activity in experiment [3] was found to be 2.1 nmol; in experiment [5] it was 9.39 nmol; in experiment [6] it was 1.9 nmol; in experiment [10], 9.55 nmol. Further, the inhibition at 30 µM was -25.5% in experiment [8] and 33.4% in experiment [9].
Consider `O=C/C=C/c1ccccc1OCc1cccc(Cl)c1Cl`, for which the inhibition at 10 µM in experiment [1] was 11.2%; in experiment [7], 17.4%. Further, the Activity in experiment [3] was 2.39 nmol; in [5], 6.72 nmol; in experiment [6], 1.75 nmol; in [10] it was 6.29 nmol. In addition, the figures for the inhibition at 30 µM in experiment [8] and in experiment [9] were 17.3% and 39.9%, respectively.
For `O=C/C=C/c1ccccc1OCc1ccc(Cl)cc1Cl`, the inhibition at 10 µM in experiment [1] was -22.7%; in [7] it was 24.4%. Moreover, the Activity is reported as 2.16 nmol in experiment [3], 9.29 nmol in experiment [5], 1.76 nmol in experiment [6] and 9.84 nmol in experiment [10]. The inhibition at 30 µM in experiment [8] is -29.8%; in experiment [9], 39.9%.
`COc1ccc(OCc2ccccc2)c(/C=C/C=N/O)c1`: the inhibition at 10 µM was determined as 7.6% in [1] and 70% in experiment [7]. For the same compound, in [2], the inhibition at 3 µM is 41.9%. The Activity in experiment [3] is reported as 1.05 nmol; in experiment [5], 4.97 nmol; in experiment [6], 0.48 nmol; in experiment [10], 6.9 nmol; in [11] it was 2.03 nmol. In experiment [4], inhibition was half-maximal at 4.3 µM (IC50). Moreover, the values for the inhibition at 30 µM in [8] and in experiment [9] were -29.4% and 86%, respectively.
For `O=C/C=C/c1ccccc1OCc1cccc(F)c1`, the inhibition at 10 µM in experiment [1] was -6.2%; in [7], 73%. For the same compound, in experiment [2], the inhibition at 3 µM was 40.3%. In addition, the Activity in experiment [3] came to 0.76 nmol; in [5] it was 8.07 nmol; in [6] it was 0.46 nmol; in experiment [10] it was 9.38 nmol; in [11], 1.7 nmol. Moreover, the IC50 in experiment [4] was 4.5 µM. Moreover, the values for the inhibition at 30 µM in experiment [8] and in experiment [9] were -23.7% and 83.9%, respectively.
On to `Cc1ccc(COc2ccccc2/C=C/C=O)cc1`, for which the inhibition at 10 µM in [1] is -13.2%; in experiment [7], 45.1%. Moreover, the inhibition at 3 µM in [2] was found to be 21.9%. The Activity turned out to be 1.57 nmol in experiment [3]; 8.53 nmol in experiment [5]; 0.78 nmol in [6]; 9.51 nmol in experiment [10]; 2.24 nmol in experiment [11]. This compound also displayed an IC50 in [4] of 11 µM. The inhibition at 30 µM in experiment [8] was -25.8%; in experiment [9] it was 73.2%.
In the case of `COc1ccc(OCc2ccccc2Cl)c(/C=C/C=O)c1`, the inhibition at 10 µM is -17.5% in experiment [1] and 34.3% in [7]. Also, the Activity in experiment [3] was determined as 1.89 nmol; in experiment [5], 8.94 nmol; in experiment [6] it was 1.69 nmol; in experiment [10], 9.63 nmol. The inhibition at 30 µM in [8] is -26.9%; in experiment [9], 40.9%.
For `COc1ccc(OCc2ccc(Cl)cc2)c(/C=C/C=N/O)c1`, the inhibition at 10 µM in experiment [1] was -124%; in experiment [7], 27.9%. In addition, the Activity in experiment [3] came to 2.53 nmol; in [5], 11.9 nmol; in [6], 2.41 nmol; in experiment [10], 12.1 nmol. Besides, the inhibition at 30 µM in experiment [8] is -132%; in [9] it was 31.6%.
Turning to `O=C/C=C/c1ccccc1OCc1c(Cl)cccc1Cl`, the inhibition at 10 µM in experiment [1] was -50.6%; in experiment [7], 40.3%. In addition, the Activity in experiment [3] came out at 1.71 nmol; in experiment [5], 11.4 nmol; in experiment [6] it was 1.54 nmol; in experiment [10], 12 nmol. The inhibition at 30 µM in experiment [8] was -59.2%; in experiment [9] it was 46.8%.
On to `O=C/C=C/c1ccccc1OCc1ccccc1Cl`, for which the values for the inhibition at 10 µM in [1] and in [7] were -30.1% and 71.4%, respectively. Moreover, the inhibition at 3 µM in experiment [2] worked out at 40.1%. In addition, the Activity came to 0.82 nmol in [3]; 9.86 nmol in experiment [5]; 0.29 nmol in experiment [6]; 8.39 nmol in experiment [10]; 1.69 nmol in [11]. In experiment [4], this compound registered an IC50 of 4.4 µM. Besides, the inhibition at 30 µM in experiment [8] is -10.9%; in [9] it was 89.7%.
